Measurements from the EternaBench riboswitch data.

System: MS2 coat protein
Experiment: apparent Kd, MS2 coat protein; higher = weaker binding; RNA-MaP array; FMN 200 µM where present
Summary of the method: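 Stalled E. coli RNA polymerase transcribed each design on Illumina sequencing-chip clusters. The clusters were titrated with SNAP-549-labelled MS2 coat protein, starting at 0.7 or 1.5 nM and doubling up to 3 µM, first without ligand and then with constant ligand, in 100 mM Tris-HCl pH 7.5, 80 mM KCl, 4 mM MgCl2, BSA, DTT, yeast tRNA and Tween-20. Green signal was normalised to red-channel RNA signal and to the control-cluster median Fmax. The apparent Kd is the median of filtered binding-curve fits made for each cluster.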

[1] = designed as: OFF switch for flavin mononucleotide, no ligand
[2] = ligand present: flavin mononucleotide, designed as: OFF switch for flavin mononucleotide
[3] = designed as: ON switch for flavin mononucleotide, no ligand
[4] = ligand present: flavin mononucleotide, designed as: ON switch for flavin mononucleotide

Row | Sequence | apparent Kd [1] [nM] | apparent Kd [2] [nM] | apparent Kd [3] [nM] | apparent Kd [4] [nM]
1 | AAGGAUAGAGGAUAUACAUAGAUACAGAUUCAUGUAGAAUUACAUGAGGAUCACCCAUGUAGAAGGCUAUCCUA | 635 | 29 |  | 
2 | AAAGUUGGUAGGCCCUCGGAACAUGAGGAUCACCCAUGUAAGGAGGAUAUGCCCGGUACCCGCUGGCAGAAGGCCUUAUAAUAA | 10.5 | 61.6 |  | 
3 | CCCGACUAGAAGUCGAUACGGAGGAGAAGGCGCCUCCUGGGUCCACAUGAGGAUCACCCAUGUGGCGAGGAUAUCCUCAGUUUU | 10.9 | 96.6 |  | 
4 | CUGGAUGUCGAGGAUAUGCACCGGCUCGCUGACGCAGAAGGCGACACAUGAGGAUCACCCAUGUCGGUUCGCGA | 18.6 | 42 |  | 
5 | CUUUAUCACUAUACAUGAGGAUCACCCAUGUUAUCAUCAUGAGAGGAUAUCGUAUUUGGAUUUUUCGAGAAGGCUCUUUUGUAU |  |  | 108 | 77.1
6 | AAGAAGUCAGGAUAUCCAUGGCGGCACUUGCGUGGUGGCGUGGAGAAGGGACAUGAGGAUCACCCAUGUAAAGA | 51.4 | 35.8 |  | 
7 | GGUGCAGUGUAGAAGGCAGAUCUGAUUCAGAUCUGAGGAUAUACAUGAGGAUCACCCAUGUUAUGCACCAGCACGAGAGUGCAA | 6.28 | 8.76 |  | 
8 | UUAGCAACAUGAGGAUCACCCAUGUAGGAUAUCGCUAUUGUAAUCAUGAAACAUGAUUACAAUAGCGAGAAGGACAUAUGCUAC | 11.2 | 12.1 |  | 
9 | GUGGUUGUCGUAGGAUAUGUAGGAUAUUCCUACAUGAGGAUCACCCAUGUUCGCAUGGAAGAAGGACGGAAGGACGAUGACCAA |  |  | 306 | 125
10 | GCCUUACCGGUCAGGAUAUACACCCGUCACUCCUUGUAGAAGGGACAUGAGGAUCACCCAUGUACAUUACAUUG | 31.1 | 29.2 |  | 
11 | AAAGUGUAAGGAUAUGCUGCUCGUCACUUGCGUGAUGAGUAGCAGAAGGUACAUGAGGAUCACCCAUGUAAAGA | 32.3 | 40.6 |  | 
12 | GUAGUACAUGAGGAUCACCCAUGUGUGGGCGCAUGAGGAUAUGUCCGUACCUGGCGUACGAUAGAAGGCAUGGUGC |  |  | 52.8 | 29.3
13 | AAGCUGCGCCAGAAGGGACCGACAUGAGGAUCACCCAUGUCCACAAGAGUCAGGAUAUGGCGUGGAGGCUCGUUUAAGUCCAGG |  |  | 11.1 | 5.19
14 | GGAUCCAACACAGGAUAUGCUGGACUUUGUCCAGCAGAAGGGUGAAGAACAUGAGGAUCACCCAUGUGGAUCCAUAUAUUUAAU |  |  | 483 | 42.4
15 | GUUGGUUAUGUAGGAUAUGCGAGGCGAGCCUAAGCAGAAGGACAUGAGGAUCACCCAUGUAUUGCGGUCUGCGUUCAGAUCGCU | 36.2 | 156 |  | 
16 | GUAACGCUUGACAUGAGGAUCACCCAUGUUAGAUUGUUAUGUCAGGAUAUAGUCUAGAAACUAGACUAGAAGGGAUAUGUUGCU |  |  | 59.3 | 29
17 | CGGUGACGUGUAGGAUAUGGCGAUGGGUUUUGGCCAGAAGGACAUGAGGAUCACCCAUGUGGUAGAGGGUUGGCGGCUGCCCGU | 47.4 | 181 |  | 
18 | AAACAUGUCCGAGGAUAUCUGGAAACAUUUUCAAGAGAAGGCGGACAUGAGGAUCACCCAUGUCUCUCCUCAUCAACCACAAAU | 8.83 | 56.2 |  | 
19 | AGAAAUUCAGGAUAUACAUGAGGAUCACCCAUGUUUGGCAGAGGCGCCGAGAUCCCACGUAGAAGGGAAAAGAC | 37.1 | 79.9 |  | 
20 | AUGAGAAUUGUUAGGAUAUCCGUAAGUAAGUACUGGGAGAAGGGACAUGAGGAUCACCCAUGUGAUAGCCGACU | 102 | 80.6 |  | 
21 | CUACAUGAGGAUCACCCAUGUGCACACCGGAUCGGCGUGCGCAGAAGGGCCAUGGAGAAAGCCAGGCAGGAUAUGCAAAGGGCU |  |  | 396 | 189
22 | CUUAUGUGAGGAUAUCAGUAGUAAAAAAAUAAAAUUACUACUGAGAAGGCACAUGAGGAUCACCCAUGUCUUUC | 33 | 37.8 |  | 
23 | AUCAUGUAAGGAUAUCUUAUAUGGAUCGAAAGAUCAAGUUAAGAGAAGGUACAUGAGGAUCACCCAUGUAUAAC | 21.2 | 27.2 |  | 
24 | GAACGGUGAGCAGGAUAUCCACAUUGUCUCCUACAUGAGGAUCACCCAUGUGGAGAAGGGUUUAUAAGUUCGUGUAUACUCAAC | 6.35 | 6.9 |  | 
25 | GGUUACAAGUAAGGAUAUGUAUAUGAAACAUAUACAGAAGGUACAUGAGGAUCACCCAUGUUCUUGCAAAGCGAAUAUGUAACC | 15.1 | 18.6 |  | 
26 | CCCUCACAUGAGGAUCACCCAUGUCAGGAUAUUCGAGGCGCAAAUGCGCCAAAUGCAGGAAGAAGGGACGUGCC | 15.4 | 25.7 |  | 
27 | ACAUGAGGAUCACCCAUGUAAAAUUAAGAAGGUAGAUACUUGAGGAUCACCCAUGUACAUGGGACUAAGGAUAUUAUAAUAAUU |  |  | 55.7 | 49.1
28 | CGCGAUGCGGUUGGCCCUGGGCGAGAGGAUAUGGGCAGCGGGACAUGAGGAUCACCCAUGUUCUCUCAGAAGGCUCGAGCAGGC |  |  | 217 | 34.7

Row | Sequence | apparent Kd [1] [nM] | apparent Kd [2] [nM] | apparent Kd [3] [nM] | apparent Kd [4] [nM]
29 | GGGCAUAAUACAUGAGGAUCACCCAUGUCAGAAAGGGUAAUCAGAAGGUACUAUUAGAGAAAGAGUAAGGAUAUGAAUAUGCCC |  |  | 973 | 103
30 | CUUUUGUGAGGAUAUCAGUAGUAAAUAAAUAAAUUAACUACUGAGAAGGCACAUGAGGAUCACCCAUGUUCCUU | 13 | 29.4 |  | 
31 | UUGGACGUCGUAGGAUAUGUAGGAUAUUCCUACAUGAGGAUCACCCAUGUUGACAUGUAAGAAGGACAGAAGGACGAUGUCCAU |  |  | 208 | 12.2
32 | CGCUGUCAUGCAGGAUAUGCAUUGGUUUACAAUGCAGAAGGGCGAUUACAUGAGGAUCACCCAUGUGUAGACAGUGAAGAAGAG |  |  | 157 | 12.9
33 | UCAUUAUAAAUCCAUCAUAACUACAUGAGGAUCACCCAUGUGCAGGAUAUCGAUUAUUUUACUAACGAGAAGGGCAUUUACAGA | 51.1 | 181 |  | 
34 | GUAAUUAAGAGAGGAUAUUGACAUGAGGAUCACCCAUGUAUUUGGGAGUGUUCACUGAAUUCUUACGAGAAGGCUUUUAAAUAC | 329 | 285 |  | 
35 | AUCUUGAGAGGAUAUACAUGAGGAUCACCCAUGUUGCUAACACCAUGCGGUCAUUUGCGUAGAAGGCUCAUCCG | 26.2 | 104 |  | 
36 | UCCUGGCGAGGAUAUACAAAGUUUUUUACGUUUUGUUACGAACAUGAGGAUCACCCAUGUAGAAGGUGCUACUG | 78 | 67.3 |  | 
37 | CUGUUCUGUGUAGGAUAUGCAUAUUCCCAUUAUGCAGAAGGACAUGAGGAUCACCCAUGUAUGUUAUUAUCAUGUGUUACAUGC | 37.6 | 146 |  | 
38 | CUUAUACAUGAGGAUCACCCAUGUUAGGAUAUUCGCCCGCAUUGGAAGUCCGGUCUUGGAAGAAGGAACGUGGG | 36.8 | 59.1 |  | 
39 | GAGCAGGAAGGAUAUACAUGAGGAUCACCCAUGUACCAUCAAGGCUUUGAUUUUCACGGUAGAAGGUCCCAAUA | 40.3 | 51.4 |  | 
40 | AGAUUUAAUACAGGAUAUGUUAGUAUACAGUUGAUUGGUUAUUACAUUAUGACAGAAGGGUAGAACAUGAGGAUCACCCAUGUA |  |  | 241 | 115
41 | AGUCGGCAUGAGAAGGGUUACAUGAGGAUCACCCAUGUGAUCAAAUCGUUAACAGGAUAUCAGGCGUCGGGCUUUACCCGGAGG | 19.5 | 125 |  | 
42 | AUUAUACAUGAGGAUCACCCAUGUAAUUAAUUAAUUAAGAUCUAGGAUAUCAGCUCGAUUAGAGCUGAGAAGGAGAUCACAUGU |  |  | 29.9 | 18.7
43 | GUGACUUAUAGAGGAUAUUGACAUGAGGAUCACCCAUGUAUUUGGUAGUGUUCAAUGAAUUCUUGCGAGAAGGCUAUAAGACAC | 221 | 261 |  | 
44 | GGUUUGCGGCAGGAUAUCCAUCCGCGGUGUGGUGGAGAAGGGCUGACAUGAGGAUCACCCAUGUGCGUCCUGGG | 33.8 | 71.7 |  | 
45 | AUAAGCUCGUCAGGAUAUGCGACACUGUUUCUGCAGUGUGGUAUGAUCACAUGAGGAUCACCCAUGUAGAAGGGACGAGCUUAU | 6.66 | 13.9 |  | 
46 | AUGCUUUAUGUAGGAUAUUCAAACAAAGAGAAUGGAGAAGGACAUGAGGAUCACCCAUGUAGAAUGAUGUUAGAUAUCAUAUAU | 16.3 | 14.4 |  | 
47 | GUAGCAUACCGAGGAUAUCUAUAUAAUAAACAAACAUGAGGAUCACCCAUGUGGCGAAAGCCAAGGGAGAAGGCGGAAUGCUAC |  |  | 35.6 | 22.1
48 | CGAGACCUCACAGGAUAUGCUGGACUUUGUCCAGCAGAAGGGUGAAAACAUGAGGAUCACCCAUGUAUGGUCUCCAAAUUUAAG |  |  | 195 | 13.2
49 | GUCGUGUGAGGAUAUGGAUAGAAGAAGUGAAAGUAAGCGACCUAGAAGGCACAUGAGGAUCACCCAUGUAUGUG | 45.3 | 75.6 |  | 
50 | AGACUGAAGCAAGGAUAUUGUAAGGUUAAUGUACAAGAAGGUGCUGUUUAUGUCUCUUAACAUGAGGAUCACCCAUGUUUUGAA |  |  | 19.1 | 19.2
51 | AGCUAGUCAGGAUAUACGAACAUGUCAAAAGACGUGAAGGGACAUGAGGAUCACCCAUGUAGAAGGGACUAGCC | 26.7 | 170 |  | 
52 | GAGCGAAAGCUCAAUGUCGAUAGCAGAAGGGCAUGAAAACAUGAAAACACAUGAGGAUCACCCAUGUAGGAUAUGCUAUCGACU | 10.6 | 17.6 |  | 
53 | UGAGCAACAGGAUAUAUGUGGCGUCCGUGAGGACGAAGGUUACAUGAGGAUCACCCAUGUAGAAGGGUUGUUCU | 169 | 366 |  | 
54 | UUUUUAGCAGGAUAUAUCCACGACCACAUGAGGAUCACCCAUGUGGCCGCUUGAGGUUGUAUAGAAGGGCUUUUUU | 14 | 14.8 |  | 
55 | GUGCUUAACUAGAAGGCCGUAUGCAAAGCAUACGGAGGAUAUGGGUUCCGGAAACGGACAUGAGGAUCACCCAUGUGGCACAAA |  |  | 111 | 12.7
